Source: publication PMC3448790 (Biochemistry, 2012)
“Also recorded” adds a separate entry of the source. Where a SMILES comes first, the peptide text is derived from it.

Experiments:
[1] = system: human erythrocyte ghosts; assay: Ektacytometry of resealed ghosts; assay type: cell-based; details: 6 or 15 μM cyclic peptide resealed; elongation index vs shear stress
In short: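 Washed human red cells from ACD-anticoagulated volunteer blood, with buffy coat and plasma removed, were suspended in PBS/5 mM glucose/2 mM MgCl2 with cyclized test peptide or without (control). Cells were flash-frozen in liquid N2 for 40 s, thawed at room temperature, then resealed 45 min at 37°C. Ghosts were washed in PBS/glucose/0.5% BSA and assessed by ektacytometry as elongation index under gradually increasing shear stress.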

[2] = system: human erythrocyte ghosts; assay: Peptide resealing into red cells, morphology by light microscopy; assay type: cell-based; details: peptide 0, 6, 12 or 30 μM resealed 45 min at 37°C; 100x oil immersion

CSCC[C@@H]1NC(=O)[C@H](C(C)C)NC(=O)[C@H](CC(C)C)NC(=O)[C@H](CCC(=O)O)NC(=O)[C@@H](N)CSSC[C@@H](C(=O)O)NC(=O)[C@H](CC(C)C)NC(=O)[C@H](CCC(=O)O)NC(=O)[C@H](CCC(N)=O)NC(=O)[C@H](CC(N)=O)NC(=O)[C@H](CCCCN)NC(=O)[C@H](CCC(=O)O)NC(=O)[C@H](CC(=O)O)NC1=O [cyclized peptide] (HELM PEPTIDE1{C.E.L.V.M.D.E.K.N.Q.E.L.C}$PEPTIDE1,PEPTIDE1,1:R3-13:R3$$$V2.0; N-terminus and C-terminus assumed)
effect on membrane deformability (in words) [1]: compromised membrane deformability
effect on red cell membrane morphology (in words) [2]: membrane blebbing and a gradual decrease in membrane surface area; also recorded: extensive vesiculation at higher peptide concentrations
